Assays:
Plasmepsin IV = Plasmepsin IV (Plasmodium falciparum 3D7, UniProt Q8IM16); assay: Inhibition constant against plasmepsin-4 of Plasmodium falciparum
Plasmepsin II = Plasmepsin II (Plasmodium falciparum, UniProt P46925); assay: Inhibition constant against plasmepsin-2 of Plasmodium falciparum 10 min using 3 uM of DABCYL-Glu-Arg-Nle-Phe-Le u-Ser-Phe-Pro-EDANS as substrate
How it was run: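 Pro-Plm II at 3 nM is self-activated by 40 min preincubation at room temperature in 100 mM sodium acetate pH 4.5, 10% glycerol, 0.01% Tween 20. Inhibitor in DMSO (1% final) is added before 3 µM FRET substrate, and the linear fluorescence increase is read over 10 min. IC50 is fitted to a competitive Langmuir isotherm and converted to Ki via IC50/(1+[S]/Km).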

Plasmepsin I = Plasmepsin I (Plasmodium falciparum, UniProt P39898); assay: Inhibition constant against plasmepsin-1 of Plasmodium falciparum, 10 min using 3 uM of DABCYL-Glu-Arg-Nle-Phe-Le u-Ser-Phe-Pro-EDANS as substrate
Sequence of Plasmepsin I (P39898 whole entry): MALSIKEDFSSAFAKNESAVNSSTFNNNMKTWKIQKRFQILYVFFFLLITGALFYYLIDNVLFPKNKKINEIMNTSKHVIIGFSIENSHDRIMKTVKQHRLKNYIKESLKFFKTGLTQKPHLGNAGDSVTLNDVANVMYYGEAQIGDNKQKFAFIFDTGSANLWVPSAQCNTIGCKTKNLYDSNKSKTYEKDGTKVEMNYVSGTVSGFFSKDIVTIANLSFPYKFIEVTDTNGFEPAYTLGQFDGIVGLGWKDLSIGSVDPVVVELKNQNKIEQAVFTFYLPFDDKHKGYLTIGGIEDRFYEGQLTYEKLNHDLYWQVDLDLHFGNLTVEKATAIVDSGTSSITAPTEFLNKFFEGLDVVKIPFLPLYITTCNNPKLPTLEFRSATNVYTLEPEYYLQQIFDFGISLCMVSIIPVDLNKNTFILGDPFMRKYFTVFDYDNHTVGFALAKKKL
How it was run: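 Recombinant Plm I, amount set to match Plm II catalytic activity, in 100 mM sodium acetate pH 4.5 with 10% glycerol and 0.01% Tween 20. DMSO inhibitor dilutions (1% final DMSO) are added, then 3 µM FRET substrate. Fluorescence rise is followed over a linear 10 min. IC50 comes from a Langmuir fit assuming competitive inhibition, and Ki = IC50/(1+[S]/Km), with Km from Michaelis–Menten.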

Cathepsin D = Cathepsin D (Homo sapiens, UniProt P07339); assay: Inhibition constant against pro-cathepsin D (50 ng/mL) of human liver upon incubation at pH 4.5 for 10 min using DABCYL-Glu-Arg-Nle-Phe-Le u-Ser-Phe-Pro-EDANS as substrate
Sequence of Cathepsin D (P07339 65-162 limits assumed): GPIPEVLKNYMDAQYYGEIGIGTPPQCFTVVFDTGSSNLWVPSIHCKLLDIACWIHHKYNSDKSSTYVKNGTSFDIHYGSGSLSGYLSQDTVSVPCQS
Sequence of Cathepsin D (P07339 169-412 limits assumed): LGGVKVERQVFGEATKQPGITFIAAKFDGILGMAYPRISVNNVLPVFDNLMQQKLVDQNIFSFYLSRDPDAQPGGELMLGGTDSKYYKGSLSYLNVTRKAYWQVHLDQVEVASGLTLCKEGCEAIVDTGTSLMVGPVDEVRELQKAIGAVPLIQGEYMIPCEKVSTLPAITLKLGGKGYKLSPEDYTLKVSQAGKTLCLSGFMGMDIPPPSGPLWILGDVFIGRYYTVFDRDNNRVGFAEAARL
How it was run: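 Human liver pro-Cat D at 50 ng/mL is activated for 20 min at 37 °C in 100 mM sodium acetate pH 4.5, 10% glycerol, 0.01% Tween 20. Inhibitor in DMSO (1% final) precedes 3 µM FRET substrate, and the fluorescence increase is followed over a linear 10 min. IC50 is from a competitive Langmuir fit, and Ki = IC50/(1+[S]/Km), with Km from Michaelis–Menten.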

Sequence of Plasmepsin II (P46925 whole entry): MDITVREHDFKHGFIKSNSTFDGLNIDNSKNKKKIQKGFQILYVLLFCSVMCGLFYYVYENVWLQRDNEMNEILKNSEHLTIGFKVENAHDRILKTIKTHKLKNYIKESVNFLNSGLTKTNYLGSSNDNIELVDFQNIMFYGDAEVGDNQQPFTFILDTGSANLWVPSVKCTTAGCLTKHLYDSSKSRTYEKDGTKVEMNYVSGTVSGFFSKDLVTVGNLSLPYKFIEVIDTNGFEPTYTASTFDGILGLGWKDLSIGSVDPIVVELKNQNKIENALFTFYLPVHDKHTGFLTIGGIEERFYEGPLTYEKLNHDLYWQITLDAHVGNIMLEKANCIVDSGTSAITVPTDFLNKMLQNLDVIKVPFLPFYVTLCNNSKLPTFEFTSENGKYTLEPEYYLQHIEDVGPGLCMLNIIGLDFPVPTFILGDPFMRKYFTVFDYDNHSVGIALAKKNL
Sequence of Plasmepsin IV (Q8IM16 whole entry): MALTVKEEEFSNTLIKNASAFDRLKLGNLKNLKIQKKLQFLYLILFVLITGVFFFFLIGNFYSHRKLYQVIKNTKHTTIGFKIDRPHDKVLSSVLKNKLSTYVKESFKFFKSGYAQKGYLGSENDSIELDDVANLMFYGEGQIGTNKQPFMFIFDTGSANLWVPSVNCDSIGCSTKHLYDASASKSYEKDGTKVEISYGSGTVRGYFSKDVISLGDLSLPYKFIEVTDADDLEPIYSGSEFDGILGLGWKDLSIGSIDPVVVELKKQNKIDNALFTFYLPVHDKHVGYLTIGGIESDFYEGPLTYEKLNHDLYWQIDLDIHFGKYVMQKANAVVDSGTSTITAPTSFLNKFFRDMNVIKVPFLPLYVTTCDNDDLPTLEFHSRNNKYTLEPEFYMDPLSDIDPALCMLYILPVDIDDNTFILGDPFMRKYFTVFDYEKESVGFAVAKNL

Ki (Plasmepsin IV)	Ki (Plasmepsin II)	Ki (Plasmepsin I)	Ki (Cathepsin D)	Structure (SMILES)
35 nM	> 5000 nM	> 3000 nM	> 6 µM	CC(C)(C)c1ccc(-c2nnc([C@H](OC/C=C/Br)[C@H](O)[C@@H](O)[C@@H](OC/C=C/Br)c3nnc(-c4ccc(C(C)(C)C)cc4)o3)o2)cc1
–	> 5000 nM	> 3000 nM	> 6 µM	Cc1nnc([C@H](OC/C=C/Br)[C@H](O)[C@@H](O)[C@@H](OC/C=C/Br)C(=O)N[C@H]2c3ccccc3C[C@H]2O)o1
–	6 nM	19 nM	> 6 µM	O=C(CCc1c[nH]c2ccccc12)NNC(=O)[C@H](OC/C=C/Br)[C@H](O)[C@@H](O)[C@@H](OC/C=C/Br)C(=O)N[C@H]1c2ccccc2C[C@H]1O
–	> 5000 nM	> 3000 nM	> 6 µM	Cc1n[nH]c([C@H](OC/C=C/Br)[C@H](O)[C@@H](O)[C@@H](OC/C=C/Br)C(=O)N[C@H]2c3ccccc3C[C@H]2O)n1
–	> 5000 nM	> 3000 nM	> 6 µM	CC(C)(C)c1ccc(-c2nnc([C@H](OC/C=C/Br)[C@H](O)[C@@H](O)[C@@H](OC/C=C/Br)C(=O)N[C@H]3c4ccccc4C[C@H]3O)o2)cc1
–	10 nM	11 nM	> 6 µM	O=C(CCCc1ccccc1)NNC(=O)[C@H](OC/C=C/Br)[C@H](O)[C@@H](O)[C@@H](OC/C=C/Br)C(=O)N[C@H]1c2ccccc2C[C@H]1O
–	2300 nM	1600 nM	> 6 µM	O=C(N[C@H]1c2ccccc2C[C@H]1O)[C@H](OC/C=C/Br)[C@H](O)[C@@H](O)[C@@H](OC/C=C/Br)c1nnc(CCCc2ccccc2)o1
–	1300 nM	2000 nM	> 6 µM	O=C(CCN1CCOCC1)NNC(=O)[C@H](OC/C=C/Br)[C@H](O)[C@@H](O)[C@@H](OC/C=C/Br)C(=O)N[C@H]1c2ccccc2C[C@H]1O
> 5000 nM	–	–	–	C=CCO[C@@H](C(=O)N[C@H]1c2ccccc2C[C@H]1O)[C@H](O)[C@@H](O)[C@@H](OCC=C)C(=O)N[C@H]1c2ccccc2C[C@H]1O
–	14 nM	31 nM	> 6 µM	O=C(Cc1ccccc1)NNC(=O)[C@H](OC/C=C/Br)[C@H](O)[C@@H](O)[C@@H](OC/C=C/Br)C(=O)N[C@H]1c2ccccc2C[C@H]1O
–	359 nM	698 nM	> 6 µM	CC(=O)NNC(=O)[C@H](OC/C=C/Br)[C@H](O)[C@@H](O)[C@@H](OC/C=C/Br)C(=O)N[C@H]1c2ccccc2C[C@H]1O
–	> 5000 nM	> 3000 nM	> 6 µM	CC(=O)NNC(=O)[C@H](OC/C=C/Br)[C@H](O)[C@@H](O)[C@@H](OC/C=C/Br)C(=O)NNC(C)=O
–	2100 nM	> 3000 nM	> 6 µM	O=C(N[C@H]1c2ccccc2C[C@H]1O)[C@H](OC/C=C/Br)[C@H](O)[C@@H](O)[C@@H](OC/C=C/Br)c1nnc(Cc2ccccc2)o1
–	586 nM	1090 nM	> 6 µM	CN1CCN(CCC(=O)NNC(=O)[C@H](OC/C=C/Br)[C@H](O)[C@@H](O)[C@@H](OC/C=C/Br)C(=O)N[C@H]2c3ccccc3C[C@H]2O)CC1
–	161 nM	124 nM	> 6 µM	C=CCO[C@@H](C(=O)NNC(=O)CCc1ccccc1)[C@H](O)[C@@H](O)[C@@H](OCC=C)C(=O)N[C@H]1c2ccccc2C[C@H]1O
–	> 5000 nM	> 3000 nM	> 6 µM	Cc1nnc([C@H](OC/C=C/Br)[C@H](O)[C@@H](O)[C@@H](OC/C=C/Br)c2nnc(C)o2)o1
–	3400 nM	> 3000 nM	> 6 µM	O=C(N[C@H]1c2ccccc2C[C@H]1O)[C@H](OC/C=C/Br)[C@H](O)[C@@H](O)[C@@H](OC/C=C/Br)c1nnc(-c2ccccc2)o1
–	142 nM	198 nM	> 6 µM	CC(C)(C)c1ccc(C(=O)NNC(=O)[C@H](OC/C=C/Br)[C@H](O)[C@@H](O)[C@@H](OC/C=C/Br)C(=O)N[C@H]2c3ccccc3C[C@H]2O)cc1
–	7 nM	9 nM	> 6 µM	O=C(CCc1ccccc1)NNC(=O)[C@H](OC/C=C/Br)[C@H](O)[C@@H](O)[C@@H](OC/C=C/Br)C(=O)N[C@H]1c2ccccc2C[C@H]1O
–	2900 nM	> 3000 nM	> 6 µM	O=C(N[C@H]1c2ccccc2C[C@H]1O)[C@H](OC/C=C/Br)[C@H](O)[C@@H](O)[C@@H](OC/C=C/Br)c1nnc(CCc2ccccc2)o1
–	168 nM	261 nM	> 6 µM	O=C(NNC(=O)[C@H](OC/C=C/Br)[C@H](O)[C@@H](O)[C@@H](OC/C=C/Br)C(=O)N[C@H]1c2ccccc2C[C@H]1O)c1ccccc1
478 nM	1500 nM	1840 nM	3 µM	CC(C)(C)c1ccc(C(=O)NNC(=O)[C@H](OC/C=C/Br)[C@H](O)[C@@H](O)[C@@H](OC/C=C/Br)C(=O)NNC(=O)c2ccc(C(C)(C)C)cc2)cc1
–	11 nM	6 nM	0.8 µM	O=C(CCc1ccccc1)NNC(=O)[C@H](OC/C=C/c1ccc2c(c1)OCO2)[C@H](O)[C@@H](O)[C@@H](OC/C=C/c1ccc2c(c1)OCO2)C(=O)N[C@H]1c2ccccc2C[C@H]1O
–	145 nM	38 nM	1.2 µM	CC(=O)c1ccc(/C=C/CO[C@@H](C(=O)NNC(=O)CCc2ccccc2)[C@H](O)[C@@H](O)[C@@H](OC/C=C/c2ccc(C(C)=O)cc2)C(=O)N[C@H]2c3ccccc3C[C@H]2O)cc1

— ChEMBL document CHEMBL1141092, “Synthesis of malarial plasmepsin inhibitors and prediction of binding modes by molecular dynamics simulations” (J Med Chem, 2005)
